Measurements as given in ChEMBL document CHEMBL4251655 (Eur J Med Chem, 2018).
≈ marks a conversion by molar mass, not a printed value.

Experiments:
[1] = target: cAMP-dependent protein kinase catalytic subunit alpha (Homo sapiens) (UniProt P17612); experiment: Inhibition of recombinant human His-tagged PRKACA expressed in Escherichia coli at 1 uM relative to control
Method in brief: (§1)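 Forty-kinase selectivity panel; each compound tested at a single 1 µM concentration in the presence of 1 mM ATP; result given as percent inhibition.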

[2] = target: T1, Tyrosine-protein kinase JAK3 (Homo sapiens) (UniProt P52333); experiment: Inhibition of recombinant human GST-tagged JAK3 expressed in baculovirus expression system at 1 uM relative to control; method in brief: as §1
T1 sequence (whole entry): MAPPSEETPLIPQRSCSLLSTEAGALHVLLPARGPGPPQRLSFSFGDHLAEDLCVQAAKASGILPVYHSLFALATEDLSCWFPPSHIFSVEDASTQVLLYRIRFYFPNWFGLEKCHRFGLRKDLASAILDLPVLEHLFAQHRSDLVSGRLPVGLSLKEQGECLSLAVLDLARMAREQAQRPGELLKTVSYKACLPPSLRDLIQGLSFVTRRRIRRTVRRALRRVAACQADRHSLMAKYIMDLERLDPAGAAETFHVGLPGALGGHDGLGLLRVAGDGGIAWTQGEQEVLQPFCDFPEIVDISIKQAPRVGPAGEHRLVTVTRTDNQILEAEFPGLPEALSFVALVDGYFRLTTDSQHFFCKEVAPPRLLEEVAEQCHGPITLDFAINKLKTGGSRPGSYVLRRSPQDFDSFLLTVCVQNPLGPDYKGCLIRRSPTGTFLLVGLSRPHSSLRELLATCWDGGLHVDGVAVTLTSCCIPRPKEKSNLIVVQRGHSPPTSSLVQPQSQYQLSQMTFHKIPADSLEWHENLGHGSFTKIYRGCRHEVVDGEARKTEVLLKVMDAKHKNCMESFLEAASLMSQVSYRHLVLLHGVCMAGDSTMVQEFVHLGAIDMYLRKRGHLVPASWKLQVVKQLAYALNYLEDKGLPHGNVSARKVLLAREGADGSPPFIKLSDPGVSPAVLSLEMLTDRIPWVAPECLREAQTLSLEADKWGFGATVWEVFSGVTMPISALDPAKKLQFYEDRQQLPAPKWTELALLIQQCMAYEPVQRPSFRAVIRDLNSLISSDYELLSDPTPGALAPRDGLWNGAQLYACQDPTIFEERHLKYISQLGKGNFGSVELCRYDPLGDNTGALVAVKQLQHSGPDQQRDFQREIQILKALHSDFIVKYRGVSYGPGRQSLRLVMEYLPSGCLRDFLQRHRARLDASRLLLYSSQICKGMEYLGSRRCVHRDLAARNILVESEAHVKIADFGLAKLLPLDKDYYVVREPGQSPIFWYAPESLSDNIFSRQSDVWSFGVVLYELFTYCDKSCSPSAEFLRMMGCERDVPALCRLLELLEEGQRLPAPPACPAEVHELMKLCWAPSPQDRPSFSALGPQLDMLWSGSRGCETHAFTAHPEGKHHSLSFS

[3] = Thermodynamic solubility of the compound at pH 7.4; format: physicochemical; conditions: buffer, read-out: Therm_solubility
[4] = Clearance in rat at 1 mg/kg, iv by LC-MS/MS analysis; format: ADME, organism-based; conditions: in vivo
Method in brief: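 Rat, single 1 mg/kg intravenous dose.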

[5] = Clearance in rat hepatocytes assessed per million cells; format: ADME, cell-based, Hepatocyte
[6] = target: T2, Serine/threonine-protein kinase Nek2 (Homo sapiens) (UniProt P51955); experiment: Inhibition of recombinant human full length His-tagged NEK2 expressed in baculovirus expression system at 1 uM relative to control; method in brief: as §1
T2 sequence (whole entry): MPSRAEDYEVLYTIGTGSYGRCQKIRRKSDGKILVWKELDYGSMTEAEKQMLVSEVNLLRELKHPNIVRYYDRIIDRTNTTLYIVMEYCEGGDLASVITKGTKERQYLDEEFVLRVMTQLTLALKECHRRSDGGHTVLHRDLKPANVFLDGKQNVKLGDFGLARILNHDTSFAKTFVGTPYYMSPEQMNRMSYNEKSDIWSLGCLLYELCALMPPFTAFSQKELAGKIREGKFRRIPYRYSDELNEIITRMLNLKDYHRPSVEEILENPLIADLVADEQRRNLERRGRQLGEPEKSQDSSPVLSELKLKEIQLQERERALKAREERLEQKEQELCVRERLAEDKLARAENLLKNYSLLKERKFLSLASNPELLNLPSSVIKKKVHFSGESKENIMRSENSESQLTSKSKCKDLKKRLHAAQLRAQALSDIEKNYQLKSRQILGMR

[7] = Oral bioavailability in rat at 5 mg/kg administered via gavage; format: ADME, organism-based; conditions: in vivo
Method in brief: (§2)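 Rat, oral dosing as a solution.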

[8] = Oral bioavailability in rat at 1 mg/kg administered via gavage; format: ADME, organism-based; conditions: in vivo; method in brief: as §2

Row | Structure (SMILES) | inhibition [1] [%] | inhibition [2] [%] | solubility thermodynamic [3] [µM] | clearance [4] [mL/min/kg] | CLH [5] [µL/min/1e6 cells] | inhibition [6] [%] | bioavailability [7] [%] | bioavailability [8] [%]
1 | COc1cc(C)c(C(N)=O)cc1C(=O)Nc1cccc(-c2nncn2C(C)C)n1 | -1 | 3 |  |  |  |  |  | 
2 | COc1cc(C)c(S(N)(=O)=O)cc1C(=O)Nc1cccc(-c2nncn2C(C)C)n1 | 1 | 16 |  |  |  | 0 |  | 
3 | COc1ccc(S(C)(=O)=O)cc1C(=O)Nc1cccc(-c2nncn2C(C)C)n1 | -5 | 12 | 5 (≈ 2.08 µg/mL) | 41 | < 6 | 1 |  | 8

Now from value to compound:

Row | inhibition [1] [%] | inhibition [2] [%] | solubility thermodynamic [3] [µM] | clearance [4] [mL/min/kg] | CLH [5] [µL/min/1e6 cells] | inhibition [6] [%] | bioavailability [7] [%] | bioavailability [8] [%] | Structure (SMILES)
4 |  | -8 | 1.2 (≈ 0.5 µg/mL) | 35 | < 6 | -3 | < 1 |  | COc1ccc(S(N)(=O)=O)cc1C(=O)Nc1cccc(-c2nncn2C(C)C)n1
5 | -1 |  |  |  |  |  |  |  | COc1ccc(C(N)=O)cc1C(=O)Nc1cccc(-c2nncn2C(C)C)n1
6 | 3 | 0 |  |  |  |  |  |  | COc1cc(C)c(S(C)(=O)=O)cc1C(=O)Nc1cccc(-c2nncn2C(C)C)n1
